# Assay outcomes as filed in PubChem BioAssay.
# Sampled rows, rich in hits. Any-hit rate of the full collection: about 4.2%.
# HDAC3 inh: human HDAC3 inhibition | O15379 | recombinant HDAC3, fluorogenic peptide/trypsin coupled, fluorescence | inhibition, % at 8.3 µM | actives 0.15% (n = 320,000) | AID 2718; in the data active = inhibition above about 26%, passing the limit was not always enough
# GAA850 FXN act: activators of GAA850 frataxin (FXN) promoter | AID 540364 | HEK293 lucGAA850 FXN promoter luciferase reporter, 24 h; percent of 10 µM SAHA response | actives 0.56% (n = 360,000) | activation, % at 6 µM;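 active = activation above the average of all compounds screened plus 3 SD, cutoff fixed separately per campaign, cut at about 7.5% in these data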;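 note: 0% = DMSO wells and 100% = 10 µM SAHA wells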
# CTSL1 counter: blocks F. hepatica cathepsin L1 in PFM18AAP counter-screen; actives 0.49% (n = 300,000); inhibition, % at 5.96 µM; recombinant F. hepatica cathepsin L1, Z-Leu-Arg-MCA fluorescence;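 active = inhibition above the mean of all tested compounds plus 3 SD, set per screening campaign, cut at about 17% in these data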;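 note: 0% = plate median of test compound wells and 100% = 1 µM Z-Phe-Ala-diazomethylketone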
# SENP1 inh: inhibitors of human SENP1 SUMO protease catalytic domain | inhibition, % at 10 µM | recombinant SENP1 catalytic domain, CyPet-SUMO1-YPet FRET cleavage | Q9P0U3 | actives 0.21% (n = 360,000);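 active = inhibition at least 30% at 10 µM, raw YFP signal under a set limit, fluorescence ratio 0.5 to 1.5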;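 note: 0% = enzyme with DMSO and 100% = no enzyme wells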
# Target sequence (Q9P0U3 419-644 limits assumed): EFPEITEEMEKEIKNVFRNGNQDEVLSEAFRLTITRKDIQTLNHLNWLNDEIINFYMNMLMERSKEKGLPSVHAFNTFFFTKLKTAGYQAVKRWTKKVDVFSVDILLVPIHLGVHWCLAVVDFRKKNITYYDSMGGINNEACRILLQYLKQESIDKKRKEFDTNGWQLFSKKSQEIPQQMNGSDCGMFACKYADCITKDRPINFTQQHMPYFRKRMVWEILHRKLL
#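 Test system: recombinant human SENP1 catalytic domain, His6-tagged / Medium: pH 8 Tris buffer with EDTA, NaCl, BME, BSA, NP40, catalase / Also added: SUMO1 FRET substrate flanked by Cypet and Ypet, 25 nM / Times: 50 min reaction at room temperature / Signal: FRET, CFP and YFP emission / Control set: no-enzyme low control and enzyme-plus-DMSO high control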
# AHR act: activates the human aryl hydrocarbon receptor; AHR-responsive luciferase reporter cells, luminescence; actives 2.5% (n = 320,000); activation, % at 5 µM; P35869; in the data active = activation above about 47%;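 note: 0% = vehicle wells and 100% = reference agonist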
# M18AAP inhibitor: PfM18AAP enzyme inhibition | recombinant PfM18AAP, H-Glu-NHMec fluorogenic cleavage | inhibition, % at 7.35 µM | actives 1.2% (n = 290,000) | AID 1822;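 active = inhibition above the campaign mean inhibition over all tested compounds plus 3 SD, cut at about 28% in these data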;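 note: 0% = plate median of test compound wells and 100% = 2 mM ZnCl2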
# An asterisk follows results filed as active; nt = no result given.
SMILES,HDAC3 inh,GAA850 FXN act,CTSL1 counter,SENP1 inh,AHR act,M18AAP inhibitor
O=C1C=C(c2ccccc2)C(c2ccccc2)C1O (stereo unspecified),nt,0,nt,-2,nt,nt
CC1CCC2(CC1)NC(=O)N(NC(=O)CCl)C2=O (stereo unspecified),-5,0,17*,2,0,-4
O=C(CS(=O)(=O)c1ccccc1)NCc1ccc(Cl)cc1,-3,0,1,2,8,1
O=C(N[C@@H](Cc1ccccc1)C(=O)CCl)OCc1ccccc1,6,-8,69*,0,1,nt
CC(=O)Nc1ccc(S(=O)(=O)NNC(=O)c2cc3c4ccccc4n(C)c3s2)cc1,-1,0,-2,-26,75*,6
O=C(CSC1=Nc2ccccc2C2CC=NN12)NCc1ccco1 (stereo unspecified),8,-4,nt,-61,66*,nt
CCOc1ccc(Br)cc1C(=O)N/N=C/c1cccnc1,3,-1,3,0,67*,-4
Cc1ccsc1CN(C(=O)c1ccc([N+](=O)[O-])cc1)C1CCS(=O)(=O)C1 (stereo unspecified),-11,1,-2,-1,1,-10
Cc1cccc(Cl)c1OCCCn1ccnc1,3,1,1,2,58*,-3
CC(=O)Nc1cccc(Nc2nc(-c3ccccc3)nc3ccccc23)c1,3,-2,6,-3,62*,3
COc1ccc(CCNC(=O)c2cc([C@@H](NC(=O)OC(C)(C)C)C(C)C)sc2N)cc1OC,nt,nt,nt,-4,nt,nt
O=C(N/N=C/c1cccnc1)c1ccc(O)cc1,-2,4,-12,-1,5,0
Cc1cccc(CCNC(=O)C2CCCN(c3cnccn3)C2)c1 (stereo unspecified),nt,2,-2,2,73*,4
O=C(Cn1c(=S)[nH]c2ncccc2c1=O)NCCc1ccccc1,-3,nt,5,nt,57*,2
Cc1ccc(Cl)cc1Nc1nc(-c2sc(NC(=O)c3ccco3)nc2C)cs1,-1,-9,1,-22,28,3
C=CCN(c1ccccc1OC)S(=O)(=O)c1cccc(C(=O)NCc2cccs2)c1,nt,1,nt,-2,nt,nt
CC1=Nn2c(nnc2-c2cc(-c3ccccc3)n[nH]2)SC1,-1,-1,4,1,79*,1
CCOC(=O)c1[nH]cnc1N=Nc1c(O)ccc2ccccc12,2,1,-4,62*,6,2
CCOc1nc(-c2ccncc2)nc2ccccc12,0,3,-1,1,114*,0
COc1ccc(C)cc1NC(=O)COC(=O)c1ccc2c(c1)OCO2,2,2,nt,3,0,nt
CCCCc1nc2cc(C(=O)NCCc3c(C)n[nH]c3C)ccc2o1,-11,0,0,2,15,-2
O=C(CSc1cc(Cl)ccc1Cl)NCC(=O)Nc1ccc(F)c(F)c1F,5,2,18*,0,32,5
Cc1ccc(N2C(=O)c3ccc(N)cc3C2=O)cc1,4,4,0,-26,51*,5
N#CC(C(=O)O)=C1CCCC1,0,0,1,0,1,-1
COc1ccc(C(CNC(=O)c2oc3ccccc3c2C)N2CCCC2)cc1 (stereo unspecified),7,0,nt,-9,47*,nt
SMILES,HDAC3 inh,GAA850 FXN act,CTSL1 counter,SENP1 inh,AHR act,M18AAP inhibitor
Cc1ccc(C(=O)NCC(=O)OC2CCCCC2=O)cc1C (stereo unspecified),-2,1,nt,-1,4,nt
O=C1/C(=N\S(=O)(=O)c2cccs2)C([n+]2ccccc2)=C([O-])c2ccccc21,6,-7,26*,0,-2,11
CNC(=S)N/N=C/c1ccccc1Cl,nt,-1,3,1,60*,2
COc1cccc(C(=O)Nc2nc(-c3ccncc3)cs2)c1,8,-1,1,0,-11,3
COc1ccc(CNC(=O)CNC(=O)c2cccs2)c(OC)c1,0,-1,-3,0,1,1
Cc1cccc(C)c1-n1c(C)cc(/C=C2\NC(=O)NC2=O)c1C,6,7,-1,-3,15,5
O=C(Nc1ccc(F)cc1F)Nc1csc2ccccc12,1,1,4,2,51*,12
Cc1cc(SCC(=O)N/N=C/c2cccnc2)nc2c(C)cccc12,nt,3,1,-1,10,-3
CCOC(=O)CC1(C)Oc2ccccc2N1S(=O)(=O)c1ccc(C)cc1 (stereo unspecified),nt,nt,nt,2,nt,nt
O=C1C(c2ccnc3ccccc23)=C(O)c2ccccc21,-7,3,-1,16,54*,-7
O=[N+]([O-])c1cc(-c2cnc3ccccc3n2)ccc1Oc1ccc(Cl)cc1,5,1,2,2,50*,-5
O=C(N/N=C/C=C/c1ccccc1[N+](=O)[O-])c1cccnc1,3,0,6,1,72*,2
COCCN(C(=O)COC(=O)c1ccc2c(c1)OCO2)c1c(N)n(Cc2ccccc2)c(=O)[nH]c1=O,nt,-1,nt,0,nt,nt
O=C(CCCn1c(SCC(=O)NC2CCCCC2)nc2ccccc2c1=O)NCC1CCCO1 (stereo unspecified),-8,0,0,-1,-3,4
O=C(Cn1ccc2cc(S(=O)(=O)N3CCCC3)ccc21)NCCc1ccccc1,5,3,0,-3,2,2
O=C(c1cccn2c(=O)c3cc(Cl)ccc3nc12)N1CCOCC1,-15,1,5,-28,91*,-1
NC(N)=Nc1nc(-c2ccccc2)c2ccccc2n1,-11,-1,-5,-1,68*,-11
CC(=O)Nc1ccc(NC(=O)CSc2nnnn2-c2ccc(F)cc2)cc1,-3,-2,-4,3,0,-12
S=c1nc(-c2ccccc2)c(-c2ccccc2)n[nH]1,3,0,3,1,0,-1
